Experimental data from ChEMBL document CHEMBL3593221, “Design, synthesis and preliminary biological evaluation of indoline-2,3-dione derivatives as novel HDAC inhibitors” (Bioorg Med Chem, 2015).

Assays:
[1] = molecular target: Histone deacetylase (HDAC1 and HDAC2) (Homo sapiens, UniProt Q13547+Q92769); test: Inhibition of HDAC1/2 in human HeLa cell nuclear extract using Boc-Lys (acetyl)-AMC as substrate preincubated for 30 mins before substrate addition measured after 20 mins by UV-vis spectrophotometer analysis; format: cell-based
[2] = Antiproliferative activity against human ES2 cells after 48 hrs by MTT assay; format: functional, cell-based; conditions: ES-2, 48 h
[3] = Antiproliferative activity against human KG1 cells after 48 hrs by MTT assay; format: functional, cell-based; conditions: KG-1, 48 h
[4] = tested on: PC-3; test: Antiproliferative activity against human PC3 cells after 48 hrs by MTT assay; format: functional, cell-based; conditions: PC-3, 48 h
[5] = Antiproliferative activity against human 3AO cells after 48 hrs by MTT assay; format: functional, cell-based
[6] = tested on: K562; test: Antiproliferative activity against human K562 cells after 48 hrs by MTT assay; format: functional, cell-based; conditions: K562, 48 h
[7] = tested on: HEL; test: Antiproliferative activity against human HEL cells after 48 hrs by MTT assay; format: functional, cell-based
[8] = Antiproliferative activity against human H7402 cells after 48 hrs by MTT assay; format: functional, cell-based; conditions: H7402, 48 h
How it was run: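 Cells kept in RPMI1640 with 10% FBS at 37 °C, 5% CO2. Seeded 5000 per well and allowed at least 4 h to settle, then exposed to a range of compound concentrations for 48 h. 1% MTT solution added for 4 h, formazan dissolved in DMSO over 15 min, OD read at 570 nm. Values are the mean of three experiments.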

[9] = tested on: U-937; test: Antiproliferative activity against human U937 cells after 48 hrs by MTT assay; format: functional, cell-based; conditions: U-937, 48 h
[10] = tested on: MCF7; test: Antiproliferative activity against human MCF7 cells after 48 hrs by MTT assay; format: functional, cell-based; conditions: MCF7, 48 h
[11] = tested on: HCT-116; test: Antiproliferative activity against human HCT116 cells after 48 hrs by MTT assay; format: functional, cell-based; conditions: HCT-116, 48 h
[12] = tested on: MDA-MB-231; test: Antiproliferative activity against human MDA-MB-231 cells after 48 hrs by MTT assay; format: functional, cell-based; conditions: MDA-MB-231, 48 h
[13] = tested on: HeLa; test: Antiproliferative activity against human HeLa cells after 48 hrs by MTT assay; format: functional, cell-based
[14] = molecular target: Histone deacetylase 1 (Homo sapiens, UniProt Q13547); test: Inhibition of HDAC1 (unknown origin) using Boc-Lys (acetyl)-AMC as substrate preincubated for 30 mins before substrate addition measured after 20 mins by UV-vis spectrophotometer analysis
[15] = molecular target: Histone deacetylase 3 (Homo sapiens, UniProt O15379); test: Inhibition of HDAC3 (unknown origin) using Boc-Lys (acetyl)-AMC as substrate preincubated for 30 mins before substrate addition measured after 20 mins by UV-vis spectrophotometer analysis
[16] = tested on: Mus musculus; test: Toxicity in human H7402 cells xenografted mouse assessed as change in body weight at 60 mg/kg/day, po for 16 days; format: organism-based; conditions: in vivo, 384 h
How it was run: (§1)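 H7402 subcutaneous xenograft in male athymic nude mice, seven per group, started once tumors reached about 140 mm³. Compound given daily by gavage for 16 days; controls received an equal volume of PBS. Body weight recorded every three days, and toxicity monitored during treatment.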

[17] = tested on: Mus musculus; test: Toxicity in human H7402 cells xenografted mouse assessed as change in toxic effect at 60 mg/kg/day, po for 16 days; format: organism-based; conditions: in vivo, 384 h; how it was run: as §1
[18] = molecular target: T1, Protein deacetylase HDAC6 (Homo sapiens, UniProt Q9UBN7); test: Inhibition of HDAC6 (unknown origin) using Boc-Lys (acetyl)-AMC as substrate preincubated for 30 mins before substrate addition measured after 20 mins by UV-vis spectrophotometer analysis
T1 sequence (Q9UBN7 whole entry): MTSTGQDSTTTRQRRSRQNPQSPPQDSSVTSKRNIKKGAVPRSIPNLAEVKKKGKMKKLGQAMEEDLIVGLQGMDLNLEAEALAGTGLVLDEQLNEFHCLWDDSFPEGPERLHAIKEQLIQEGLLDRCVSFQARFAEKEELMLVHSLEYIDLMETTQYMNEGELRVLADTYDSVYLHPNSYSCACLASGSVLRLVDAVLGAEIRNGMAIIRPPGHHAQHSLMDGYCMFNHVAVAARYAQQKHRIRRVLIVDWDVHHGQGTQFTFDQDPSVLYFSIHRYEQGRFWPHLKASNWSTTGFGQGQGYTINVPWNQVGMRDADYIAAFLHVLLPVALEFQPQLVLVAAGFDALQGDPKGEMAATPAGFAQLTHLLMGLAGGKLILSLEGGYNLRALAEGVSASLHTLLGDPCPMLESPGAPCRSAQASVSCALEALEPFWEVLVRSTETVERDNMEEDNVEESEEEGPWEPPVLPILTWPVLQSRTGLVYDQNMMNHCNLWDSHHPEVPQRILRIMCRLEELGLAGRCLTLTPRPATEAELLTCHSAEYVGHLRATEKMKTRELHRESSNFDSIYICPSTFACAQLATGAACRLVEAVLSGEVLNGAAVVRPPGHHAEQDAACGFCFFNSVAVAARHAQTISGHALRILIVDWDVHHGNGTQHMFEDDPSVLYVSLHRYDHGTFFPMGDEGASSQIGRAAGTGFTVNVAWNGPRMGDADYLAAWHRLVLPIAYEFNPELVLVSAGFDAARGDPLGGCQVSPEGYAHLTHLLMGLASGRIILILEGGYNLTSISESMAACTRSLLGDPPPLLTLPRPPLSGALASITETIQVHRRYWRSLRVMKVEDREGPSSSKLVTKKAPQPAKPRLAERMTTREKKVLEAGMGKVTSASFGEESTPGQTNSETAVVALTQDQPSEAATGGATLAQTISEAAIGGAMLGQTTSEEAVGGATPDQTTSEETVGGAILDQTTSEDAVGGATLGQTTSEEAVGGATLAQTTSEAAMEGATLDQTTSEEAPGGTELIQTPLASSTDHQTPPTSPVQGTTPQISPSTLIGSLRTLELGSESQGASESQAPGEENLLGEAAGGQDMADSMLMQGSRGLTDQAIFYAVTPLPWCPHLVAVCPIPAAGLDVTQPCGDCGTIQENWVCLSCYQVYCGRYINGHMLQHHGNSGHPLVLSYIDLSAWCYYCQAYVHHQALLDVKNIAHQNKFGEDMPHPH

[19] = Antitumor activity against human H7402 cells xenografted in mouse assessed as tumor increment ratio at 60 mg/kg/day, po for 16 days relative to control; format: functional
How it was run: (§2)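 Male athymic nude mice, 4-6 weeks old, inoculated subcutaneously in the right axilla with 6.88×10^7 H7402 cells. After 8 days, at about 140 mm³ mean tumor volume, mice were randomized to groups of seven. Daily gavage for 16 days; controls received an equal volume of PBS. Tumors were measured by caliper every three days, V=ab²/2. T/C% = treated RTV/control RTV, where RTV = Vt/V0. Two-tailed t test.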

[20] = tested on: Mus musculus; test: Toxicity in human H7402 cells xenografted mouse assessed as change in toxic effect at 100 mg/kg/day, po for 16 days; format: organism-based; conditions: in vivo, 384 h; how it was run: as §1
[21] = Antitumor activity against human H7402 cells xenografted in mouse assessed as tumor increment ratio at 100 mg/kg/day, po for 16 days relative to control; format: functional; how it was run: as §2
[22] = tested on: Mus musculus; test: Toxicity in human H7402 cells xenografted mouse assessed as change in body weight at 100 mg/kg/day, po for 16 days; format: organism-based; conditions: in vivo, 384 h; how it was run: as §1

Chain of Histone deacetylase 1 (Q13547 whole entry): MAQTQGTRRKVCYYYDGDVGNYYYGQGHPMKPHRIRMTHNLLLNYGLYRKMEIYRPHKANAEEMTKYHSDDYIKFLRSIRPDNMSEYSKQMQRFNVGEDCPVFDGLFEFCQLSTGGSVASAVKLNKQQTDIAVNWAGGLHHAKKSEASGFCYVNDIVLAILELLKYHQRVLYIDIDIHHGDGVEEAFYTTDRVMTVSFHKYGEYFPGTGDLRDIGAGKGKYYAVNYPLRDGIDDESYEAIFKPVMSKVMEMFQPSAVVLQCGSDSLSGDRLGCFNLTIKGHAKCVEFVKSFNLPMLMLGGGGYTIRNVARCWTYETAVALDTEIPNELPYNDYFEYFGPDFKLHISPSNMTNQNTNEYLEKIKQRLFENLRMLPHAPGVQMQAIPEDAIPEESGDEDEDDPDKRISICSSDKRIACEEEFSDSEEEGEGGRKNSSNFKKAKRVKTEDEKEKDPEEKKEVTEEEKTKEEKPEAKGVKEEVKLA
Chain of Histone deacetylase 3 (O15379 whole entry): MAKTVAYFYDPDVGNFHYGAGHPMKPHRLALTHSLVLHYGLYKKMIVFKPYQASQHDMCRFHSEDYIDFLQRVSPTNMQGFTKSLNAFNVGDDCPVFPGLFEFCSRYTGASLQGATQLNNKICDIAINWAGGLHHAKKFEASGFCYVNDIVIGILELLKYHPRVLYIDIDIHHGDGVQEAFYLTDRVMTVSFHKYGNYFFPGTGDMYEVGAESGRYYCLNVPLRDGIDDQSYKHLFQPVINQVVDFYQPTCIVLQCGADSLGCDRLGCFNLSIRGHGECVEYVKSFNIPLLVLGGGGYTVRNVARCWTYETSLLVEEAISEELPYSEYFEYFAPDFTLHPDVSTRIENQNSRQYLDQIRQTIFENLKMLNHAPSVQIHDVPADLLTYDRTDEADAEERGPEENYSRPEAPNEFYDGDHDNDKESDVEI

Row | SMILES | IC50 [1] [µM] | IC50 [2] [µM] | IC50 [3] [µM] | IC50 [4] [µM] | IC50 [5] [µM] | IC50 [6] [µM] | IC50 [7] [µM] | IC50 [8] [µM] | IC50 [9] [µM] | IC50 [10] [µM] | IC50 [11] [µM] | IC50 [12] [µM] | IC50 [13] [µM] | other results
1 | O=C(CNC(=O)CN1C(=O)C2(OCCO2)c2cc(Br)ccc21)NO | > 50 |  |  |  |  |  |  |  |  |  |  |  |  | 
2 | O=C(CCCNC(=O)CN1C(=O)C2(OCCO2)c2cc(Br)ccc21)NO | 0.92 |  |  |  |  |  |  |  |  |  |  |  |  | 
3 | O=C(CCCCCNC(=O)CN1C(=O)C2(OCCO2)c2cc(Br)ccc21)NO | 0.67 |  |  |  |  |  |  |  |  |  |  |  |  | 
4 | O=C(/C=C/c1ccc(NC(=O)CN2C(=O)C3(OCCO3)c3cc(Br)ccc32)cc1)NO | 0.22 |  |  |  |  |  |  |  |  |  |  |  |  | 
5 | O=C(CN1C(=O)C2(OCCO2)c2cc(F)ccc21)Nc1ccc(C(=O)NO)cc1 | 0.19 |  |  |  |  |  |  |  |  |  |  |  |  | 
6 | O=C(CN1C(=O)C2(OCCO2)c2cc(Cl)ccc21)Nc1ccc(C(=O)NO)cc1 | 0.37 |  |  |  |  |  |  |  |  |  |  |  |  | 
7 | O=C(CN1C(=O)C2(OCCO2)c2cc(Br)ccc21)Nc1ccc(C(=O)NO)cc1 | 0.12 |  |  |  |  |  |  |  |  |  |  |  |  | 
8 | O=C(CN1C(=O)C2(OCCO2)c2ccccc21)Nc1ccc(C(=O)NO)cc1 | 0.31 |  |  |  |  |  |  |  |  |  |  |  |  | 
9 | Cc1ccc2c(c1)C1(OCCO1)C(=O)N2CC(=O)Nc1ccc(C(=O)NO)cc1 | 0.28 |  |  |  |  |  |  |  |  |  |  |  |  | 
10 | O=C(CN1C(=O)C2(OCCO2)c2cc([N+](=O)[O-])ccc21)Nc1ccc(C(=O)NO)cc1 | > 50 |  |  |  |  |  |  |  |  |  |  |  |  | 
11 | O=C(CN1C(=O)C2(OCCCO2)c2cc(Cl)ccc21)Nc1ccc(C(=O)NO)cc1 | 0.0344 | 10.1 | 9.19 | 21.9 | 12.3 | 5.32 | 1.25 | 4.64 | 2.09 | 28.4 | 41.9 | 57.1 | 11.3 | 
12 | O=C(CN1C(=O)C2(OCCCCO2)c2cc(Cl)ccc21)Nc1ccc(C(=O)NO)cc1 | 0.0373 | 25.3 | 10.1 | 11.6 | 23.6 | 7.23 | 1.29 | 5.34 | 1.49 | 25 | 42.4 | 36.4 | 36.1 | 
13 | O=C(CN1C(=O)C2(OCCCO2)c2cc(Br)ccc21)Nc1ccc(C(=O)NO)cc1 | 0.013 | 16.1 | 5.4 | 11 | 18.3 | 1.94 | 0.56 | 1.37 | 0.4 | 8.58 | 60.1 | 44.7 | 12.1 | 
14 | O=C(CN1C(=O)C2(OCCCCO2)c2cc(Br)ccc21)Nc1ccc(C(=O)NO)cc1 | 0.0216 | 3.6 | 5.49 | 17.7 | 27.2 | 3.91 | 0.64 | 0.75 | 0.66 | 6.13 | 80.2 | 24.1 | > 50 | 
15 | O=C(CCN1C(=O)C2(OCCCO2)c2cc(Br)ccc21)Nc1ccc(C(=O)NO)cc1 | 0.01013 | 2.8 | 0.32 | 1.91 | 3.25 | 0.18 | 0.33 | 5.33 | 0.14 | 52.6 | 1.26 | 101 | 2.79 | IC50 [14]: 0.201 µM; IC50 [15]: 0.025 µM; Activity [16]: Non-toxic; Activity [17]: Non-toxic; IC50 [18]: 0.126 µM; T/C [19]: 62.5%
16 | O=C(CCCN1C(=O)C2(OCCCO2)c2cc(Br)ccc21)Nc1ccc(C(=O)NO)cc1 | 0.0194 | 6.02 | 0.42 | 7.93 | 21.4 | 0.39 | 0.34 | 0.58 | 0.22 | 13.7 | 1.1 | 126 | 22.2 | 
17 | COC(=O)c1ccc(NC(=O)CN2C(=O)C3(OCCCO3)c3cc(Br)ccc32)cc1 | > 50 |  |  |  |  |  |  |  |  |  |  |  |  | 
18 | O=C(CN1C(=O)C2(OCCCO2)c2cc(Br)ccc21)Nc1ccc(C(=O)O)cc1 | > 50 |  |  |  |  |  |  |  |  |  |  |  |  | 
19 | Nc1ccccc1NC(=O)c1ccc(NC(=O)CN2C(=O)C3(OCCCO3)c3cc(Br)ccc32)cc1 | 0.31 | 6.49 | 5.92 | 4.43 | 9.71 | 0.44 |  | 1.95 | 1.08 | 5.23 | 0.64 | 82.7 | 26.6 | 
20 | O=C(CCCCCCC(=O)Nc1ccccc1)NO [VORINOSTAT] |  |  |  |  |  |  |  | 10.1 |  |  |  |  |  | Activity [20]: Non-toxic; T/C [21]: 75.53%; Activity [22]: Non-toxic
